Consider four compounds from paper PMC5966832 (Environmental science & technology, 2018).

For series [1], the system named is human liver microsomes. The series is classed as in vitro ADME. Particulars: for Difference in rate of metabolite formation, donor H1 vs. donor H5: individual donor HLM preparations. The method, boiled down: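 Pooled HLMs (50 donors, mixed gender) or female single-donor HLMs (H1–H5, age 20–58) were used. Buffer was 0.1 M phosphate pH 7.4 with 3 mM MgCl2. Pre-incubated 5 min at 37 °C, then started with substrate in DMSO (≤0.5% of volume), in triplicate. Stopped with ice-cold 0.5 M NaOH and heated 110 °C for 10 min. Extracts were methylated and run on GC-μECD against PCB 204 using relative response factors. Rates adjusted per nmol P450 or per mg protein.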

Series [2] deals with human liver microsomes. Description: Atropselective. It is filed as in vitro ADME. The following applies: for EF of the OH-PCB metabolite before racemization: representative extract, 15 min incubation, 50 μM PCB 91, HLMs from donor H5. Summed up: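 Racemic PCB 91 at 50 μM was incubated 15 min at 37 °C with 0.1 mg/mL microsomes and 1 mM NADPH, in triplicate. Depletion runs used 5 or 50 μM, 120 min, 0.5 mg/mL protein and 0.5 mM NADPH. Metabolites were methylated with diazomethane. GC-μECD used a ChiralDex B-DM column (135 °C) for PCB 91, 5-91 and 4-91, and a G-TA column (140 °C) for 3-100. EF = E1/(E1+E2) by drop valley; mean ± SD.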

Series [3] is classed as physicochemical. The following applies: extract heated at 300 °C for 2 h; for EF of the OH-PCB metabolite after racemization: 15 min incubation, donor H5. The method, boiled down: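 Representative hexane extracts were placed in amber ampules and heated at 300 °C. One came from a pooled-HLM incubation; the other from a 50 μM PCB 91 incubation with donor H5 microsomes. Both were re-run by enantioselective GC-μECD, ChiralDex B-DM or G-TA column according to analyte. EF = E1/(E1+E2), drop valley method.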

Series [4] concerns rat liver microsomes. The following applies: E2-PCB 91 enriched; cited from earlier work.
In series [5] the test system is recombinant rat CYP2B1. Particulars: E2-PCB 91 enriched; cited from earlier work.

As to `Oc1c(Cl)cc(Cl)c(-c2ccc(Cl)cc2Cl)c1Cl` [3-100, 2,2′,4,4′,6-pentachlorobiphenyl-3-ol], the “Difference in rate of metabolite formation, donor H1 vs. donor H5” value (“Difference in rate” below) in series [1] was found to be 2.6 fold. Further, the “EF of the OH-PCB metabolite before racemization” value in series [2] turned out to be 0.87. Also, the “EF of the OH-PCB metabolite after racemization” value in series [3] is given as 0.46.

As to `Oc1cc(Cl)c(-c2ccc(Cl)cc2Cl)c(Cl)c1Cl` [4-91, 2,2′,3,4′,6-pentachlorobiphenyl-4-ol], in series [1], the “Difference in rate” value came out at 5.4 fold. Further, the “EF of the OH-PCB metabolite before racemization” value in series [2] was found to be 0.85. Moreover, the “EF of the OH-PCB metabolite after racemization” value in series [3] was 0.51.

As to `Oc1cc(Cl)c(Cl)c(-c2ccc(Cl)cc2Cl)c1Cl` [5-91, 2,2′,3,4′,6-pentachlorobiphenyl-5-ol], the “Difference in rate” value in series [1] stood at 19 fold. Moreover, in series [2], the “EF of the OH-PCB metabolite before racemization” value worked out at 0.43. For the same compound, the “EF of the OH-PCB metabolite after racemization” value in series [3] is 0.49.

For the compound `Clc1ccc(-c2c(Cl)ccc(Cl)c2Cl)c(Cl)c1` [PCB 91, 2,2′,3,4′,6-pentachlorobiphenyl], the “PCB 91 added to the incubation converted to OH-PCB metabolites” value in series [1] (50 μM PCB 91, 0.1 mg/mL HLMs, 1 mM NADPH, 5 or 15 min, 37 °C) was at most 2%. For the same compound, in series [2] (high concentrations of racemic PCB 91), the “EF of PCB 91, all other incubations” value was “near racemic”. In series [3] (2 h incubation, 5 μM PCB 91, pHLMs), the “EF of PCB 91 after racemization” value was 0.50. Besides, the “EF of PCB 91 in incubations with rat liver microsomes” value in series [4] was 0.43. Besides, the “EF of PCB 91 in incubations with recombinant rat CYP2B1” value in series [5] is listed as 0.45.
